Data from ChEMBL document CHEMBL3232882, “N-Acyl-phosphoramidates as potential novel form of gemcitabine prodrugs” (Bioorg Med Chem, 2014).

Legend:
[1] = Inhibition of Escherichia coli DNA polymerase 1 without 3' to 5'-exonucleolytic activity using dCTP as substrate assessed as single base extension reaction after 2 hrs
Summary of the method: (§1)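 Compound (0.4–2.0 mM; 1- to 5-fold over dCTP) added together with 0.4 mM dCTP in 0.05 M Tris-HCl pH 8.0, 5 mM MgCl2, 1 mM DTT, 2 h at 37 °C. The n+1 product was quantified after 20% PAGE/7 M urea and autoradiography; EC50 is the concentration giving 50% inhibition.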

[2] = Inhibition of Escherichia coli DNA polymerase 1 with 3' to 5'-exonucleolytic activity using dCTP as substrate assessed as single base extension reaction after 2 hrs; summary of the method: as §1

EC50 [1]: 490 µM | EC50 [2]: 540 µM
SMILES: Nc1ncnc2c1ncn2[C@H]1C[C@H](O)[C@@H](COP(=O)(O)NC(=O)c2cccnc2)O1
